Reference: ChEMBL document CHEMBL1212794, “Efficacy of clarithromycin against experimentally induced pneumonia caused by clarithromycin-resistant Haemophilus influenzae in mice” (2010)
In brackets after ≈: the same amount, converted by molar mass. Activity calls are given as the source filed them. The calls are words filed in the database; no cut-off is given here.

Columns and labels:
Haemophilus influenzae [1] = assay: Antibacterial activity against nontypeable beta-lactamase-negative ampicillin-resistant Haemophilus influenzae 4437; type: functional
Outline: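 MIC by CLSI broth dilution in Haemophilus Test Medium, inoculum 10^5 CFU/ml, tested in duplicate. β-lactamase production checked by nitrocefin test.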

Mus musculus [2] = assay: Antiinflammatory activity against nontypeable beta-lactamase-negative ampicillin-resistant Haemophilus influenzae 4437 infected in mouse ddY assessed as decrease in neutrophil count in bronchoalveolar lavage fluid at 100 mg/kg, po bid for 3 days relative to control; type: functional, organism-based; set-up: dose 100 mg/kg; conditions: Lung
Outline: (§1)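 Intubated ddY mice challenged intratracheally, then dosed orally twice daily from 24 h for 3 days and lavaged 12 h after the last dose (3 × 1.0 ml saline, pooled). Total cells counted with Turk stain. Differentials counted on 100 cytocentrifuged cells stained with Diff-Quick. Four experiments.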

Haemophilus influenzae [3] = assay: Antibacterial activity against nontypeable beta-lactamase-negative ampicillin-resistant Haemophilus influenzae 4437 infected in mouse ddY assessed as decrease in viable bacterial count at 100 mg/kg, po bid for 3 days; type: functional
Outline: (§2)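 Male ddY SPF mice, 6 weeks old, with a tube placed into the main bronchus 7 days before intratracheal challenge under pentobarbital. Drug given in DMSO orally twice daily from 24 h post-infection for 3 days. Mice killed 12 h after the last dose. Lungs homogenized in 1.0 ml PBS, serially diluted and plated on chocolate agar overnight at 37°C, 5% CO2. Four experiments.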

Haemophilus influenzae [4] = assay: Antibacterial activity against nontypeable beta-lactamase-negative ampicillin-resistant Haemophilus influenzae 4437 infected in mouse ddY assessed as decrease in viable bacterial count at 40 mg/kg, po bid for 3 days; type: functional; outline: as §2
Mus musculus [5] = assay: Antiinflammatory activity against nontypeable beta-lactamase-negative ampicillin-resistant Haemophilus influenzae 4437 infected in mouse ddY assessed as decrease in neutrophil count in bronchoalveolar lavage fluid at 40 mg/kg, po bid for 3 days; type: functional, organism-based; set-up: dose 40 mg/kg; conditions: Lung; outline: as §1
Mus musculus [6] = assay: Antiinflammatory activity against nontypeable beta-lactamase-negative ampicillin-resistant Haemophilus influenzae 4437 infected in mouse ddY assessed as decrease in MIP-2 level in bronchoalveolar lavage fluid at 40 mg/kg, po bid for 3 days relative to control; type: functional, organism-based; set-up: dose 40 mg/kg; conditions: Lung
Outline: (§3)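 Intubated ddY mice challenged intratracheally, then dosed orally twice daily from 24 h for 3 days and killed 12 h after the last dose. BAL done with 3 × 1.0 ml saline, pooled per animal. MIP-2 and IL-1β in BAL fluid measured by mouse ELISA kits. Four experiments.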

Mus musculus [7] = assay: Antiinflammatory activity against nontypeable beta-lactamase-negative ampicillin-resistant Haemophilus influenzae 4437 infected in mouse ddY assessed as decrease in MIP-2 level in bronchoalveolar lavage fluid at 100 mg/kg, po bid for 3 days relative to control; type: functional, organism-based; set-up: dose 100 mg/kg; conditions: Lung; outline: as §3
Haemophilus influenzae [8] = assay: Antibacterial activity against macrolide-resistant Haemophilus influenzae 4437 infected in NCI-H292 cells assessed as decrease in viable bacterial count at 64 ug/ml by 3-h invasion assay; type: functional, organism-based
Outline: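 NCI-H292 cells in RPMI 1640 with 10% FBS, seeded at 5 × 10^5/well, then held in 0.5% FBS for 24 h at confluence. Infected with 10 µl of about 6 × 10^6 CFU/ml bacteria for 3 h at 37°C, 5% CO2. Washed, then gentamicin 200 µg/ml with drug for 2 h. Lysed in 1% Triton X-100; intracellular CFU counted on chocolate agar. Three experiments.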

Mus musculus [9] = assay: Antiinflammatory activity against nontypeable beta-lactamase-negative ampicillin-resistant Haemophilus influenzae infected in mouse ddY assessed as inflammatory changes in lung at 40 mg/kg, po bid for 3 days relative to control; type: functional, organism-based; set-up: dose 40 mg/kg
Outline: (§4)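 Intubated ddY mice challenged intratracheally, then dosed orally twice daily for 3 days. Lungs fixed in 10% buffered formalin, stained with hematoxylin and eosin, and examined at ×200 for inflammatory cell infiltration of alveoli and bronchioles.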

Mus musculus [10] = assay: Antiinflammatory activity against nontypeable beta-lactamase-negative ampicillin-resistant Haemophilus influenzae 4437 infected in mouse ddY assessed as decrease in IL1-beta level in bronchoalveolar lavage fluid at 100 mg/kg, po bid for 3 days relative to control; type: functional, organism-based; set-up: dose 100 mg/kg; conditions: Lung; outline: as §3
Mus musculus [11] = assay: Antiinflammatory activity against nontypeable beta-lactamase-negative ampicillin-resistant Haemophilus influenzae 4437 infected in mouse ddY assessed as decrease in IL1-beta level in bronchoalveolar lavage fluid at 40 mg/kg, po bid for 3 days relative to control; type: functional, organism-based; set-up: dose 40 mg/kg; conditions: Lung; outline: as §3
Mus musculus [12] = assay: Antiinflammatory activity against nontypeable beta-lactamase-negative ampicillin-resistant Haemophilus influenzae 4437 infected in mouse ddY assessed as decrease in total cell count in bronchoalveolar lavage fluid at 40 mg/kg, po bid for 3 days; type: functional, organism-based; set-up: dose 40 mg/kg; conditions: Lung; outline: as §1
Mus musculus [13] = assay: Antiinflammatory activity against nontypeable beta-lactamase-negative ampicillin-resistant Haemophilus influenzae 4437 infected in mouse ddY assessed as decrease in total cell count in bronchoalveolar lavage fluid at 100 mg/kg, po bid for 3 days; type: functional, organism-based; set-up: dose 100 mg/kg; conditions: Lung; outline: as §1
Mus musculus [14] = assay: Antiinflammatory activity against nontypeable beta-lactamase-negative ampicillin-resistant Haemophilus influenzae infected in mouse ddY assessed as inflammatory changes in lung at 100 mg/kg, po bid for 3 days relative to control; type: functional, organism-based; set-up: dose 100 mg/kg; outline: as §4

SMILES | MIC (Haemophilus influenzae [1]) | Activity (Mus musculus [2]) | log10CFU/ml (Haemophilus influenzae [3]) | log10CFU/ml (Haemophilus influenzae [4]) | Activity (Mus musculus [5]) | Activity (Mus musculus [6]) | Activity (Mus musculus [7]) | Activity (Haemophilus influenzae [8]) | Activity (Mus musculus [9]) | Activity (Mus musculus [10]) | Activity (Mus musculus [11]) | Activity (Mus musculus [12]) | Activity (Mus musculus [13]) | Activity (Mus musculus [14])
CC1(C)S[C@@H]2[C@H](NC(=O)[C@H](N)c3ccccc3)C(=O)N2[C@H]1C(=O)O [AMPICILLIN] | 16 µg/mL (≈ 45.8 µM) |  |  |  |  |  |  |  |  |  |  |  |  | 
CC[C@H]1OC(=O)[C@H](C)[C@@H](O[C@H]2C[C@@](C)(OC)[C@@H](O)[C@H](C)O2)[C@H](C)[C@@H](O[C@@H]2O[C@H](C)C[C@H](N(C)C)[C@H]2O)[C@](C)(OC)C[C@@H](C)C(=O)[C@H](C)[C@@H](O)[C@]1(C)O [CLARITHROMYCIN] | 64 µg/mL (≈ 85.6 µM) | Active | 4.6 | 5.8 | Active | Active | Active | Active | Active | Active | Active | Active | Active | Active
